Unmarked numbers belong to inactive results.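 The calls were made as follows: active = maximum inhibition above 30% at any tested concentration, with a dose response curve fitted; inactive = no inhibition at any dose or no dose response curve.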
assay: parental HEK293 potassium flux blockers – cell-based, FluxOR thallium flux, concentration-response, set 2, counter-screen for KCNK9 inhibitor project, SAR follow-up (AID 540324); settings: FluxOR fluorescence ratio; series mostly up to 30 µM; flux ratio, lower = inhibition: at the top concentration
Summary of the method: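 System – parental HEK293 cells lacking KCNK9 expression · Reagent – K+/Tl+ sulfate stimulus, 5x stock · Dosing – Ten-concentration dilution series per compound · Times – dye loading 90 min at room temperature in dark, compound exposure 20 min · Detection – fluorescence of thallium-sensitive FluxOR dye · Repeats – at least two replicates per compound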

Compound	flux ratio, lower = inhibition
Cc1cccc(C(=O)Nc2cccc(NC(=O)c3ccccc3OCC(C)C)c2)c1	0.117
Cc1cccc(C(=O)Nc2cccc(NC(=O)c3cccc(C(F)(F)F)c3)c2)c1	0.185
Cc1cccc(C(=O)Nc2cccc(NC(=O)c3ccncc3)c2)c1	0.182
CCOc1ccccc1NC(=O)c1cccc(NC(=O)c2ccc(C(F)(F)F)cc2)c1	0.208
Cc1cccc(-c2n[nH]c(=S)n2C(C)C2CC3CCC2C3)c1 (stereo not given)	0.534
CC(C)n1c(-c2ccco2)n[nH]c1=S	0.144
Cc1cccc(C(=O)Nc2cccc(NC(=O)c3ccccc3C(C)C)c2)c1	0.155
COc1cccc(OC)c1C(=O)Nc1cccc(NC(=O)c2cccc(C)c2)c1	0.166
COc1ccccc1C(=O)Nc1cccc(NC(=O)c2ccccc2)c1	0.149
COc1ccc(-c2n[nH]c(=S)n2C(C)C2CC3CCC2C3)cc1 (stereo not given)	0.18
COc1ccccc1NC(=O)c1cccc(NC(=O)c2ccccc2)c1	0.176
CCOc1ccccc1C(=O)Nc1cccc(NC(=O)c2cccc(C)c2)c1	0.15
COc1ccccc1NC(=O)c1cccc(NC(=O)CC2CCCC2)c1	0.154
Cc1cccc(C(=O)Nc2cccc(NC(=O)c3cccc(Cl)c3)c2)c1	0.154
CCOc1ccccc1NC(=O)c1cccc(NC(=O)c2ccccc2OC(F)(F)F)c1	0.165
O=C(Nc1cccc(NC(=O)c2ccco2)c1)c1ccccc1	0.189
CCOc1ccccc1NC(=O)c1cccc(NC(=O)c2ccccc2)c1	0.157
COc1ccccc1NC(=O)c1cccc(NC(=O)C2CCCCC2)c1	0.16

Compound	flux ratio, lower = inhibition
CCOc1ccccc1NC(=O)c1cccc(NC(=O)CC2CCCCC2)c1	0.151
CCOc1ccccc1NC(=O)c1cccc(NC(=O)c2ccc(C)cc2)c1	0.163
CC(C1CC2CCC1C2)n1c(-c2ccc(Cl)cc2)n[nH]c1=S (stereo not given)	0.322
CCOc1ccccc1NC(=O)c1cccc(NC(=O)c2cccc(OC)c2)c1	0.162
O=C(Nc1cccc(NC(=O)c2cccc(Cl)c2)c1)c1ccccc1	0.193
Cc1cccc(C(=O)Nc2cccc(NC(=O)c3ccco3)c2)c1	0.164
O=C(Nc1cccc(NC(=O)c2ccccc2)c1)c1ccccc1	0.194
CCOc1ccccc1C(=O)Nc1cccc(NC(=O)C2CCCC2)c1	0.124
Cc1cccc(C(=O)Nc2cccc(NC(=O)c3ccccc3)c2)c1	0.164
O=C(Nc1cccc(NC(=O)c2cccnc2)c1)c1ccccc1	0.207
Cc1cccc(C(=O)Nc2cccc(NC(=O)c3ccc(Cl)cc3)c2)c1	0.212
O=C(Nc1cccc(NC(=O)c2ccc(F)cc2)c1)c1ccccc1	0.204
COc1cccc(-c2n[nH]c(=S)n2C(C)C2CC3CCC2C3)c1 (stereo not given)	0.135
O=C(Nc1cccc(NC(=O)c2ccoc2)c1)c1ccccc1	0.161
Cc1cccc(C(=O)Nc2cccc(NC(=O)c3ccc(C(F)(F)F)cc3)c2)c1	0.196
CN(C)c1ccc(C(=O)Nc2cccc(NC(=O)c3ccccc3)c2)cc1	0.199
O=C(Nc1cccc(NC(=O)c2ccsc2)c1)c1ccccc1	0.179

— PubChem BioAssay AID540324 (Johns Hopkins Ion Channel Center, 2011)
